system: not listed separately; assay: Area under curve was determined using 20%aqueous hydroxypropyl-beta-cyclodextrin (HPbetaCD) as vehicle. Compound was administered intravenously to nude mice at a dose of 25 mg/kg; assay type: ADME, organism-based; design: dose 25 mg/kg, route intravenous; conditions: mouse, in vivo, iv
Method in brief: (§1)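 Nude mice were dosed at 25 mpk, intravenously or orally as the line states, in 20% aqueous hydroxypropyl-β-cyclodextrin or 0.4% aqueous methyl cellulose. Serum was sampled over 24 h. Each time point came from sera of different animals.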

Row | AUC | Structure (SMILES)
1 | 27100 ng·h/mL | NC(=O)C(=O)N1CCC(CC(=O)N2CCC([C@H]3c4ncc(Br)cc4CCc4cc(Cl)cc(Br)c43)CC2)CC1
2 | 62000 ng·h/mL | O=C(CC1CCN(C(=O)c2ccc[n+]([O-])c2)CC1)N1CCC([C@H]2c3ncc(Br)cc3CCc3cc(Cl)cc(Br)c32)CC1

Row | Structure (SMILES) | AUC
3 | NC(=O)N1CCC(CC(=O)N2CCC([C@H]3c4ncc(Br)cc4CCc4cc(Cl)cc(Br)c43)CC2)CC1 [LONAFARNIB] | 31800 ng·h/mL

system: not listed separately; assay: Area under curve was determined using 20%aqueous hydroxypropyl-beta-cyclodextrin (HPbetaCD) as vehicle. Compound was administered orally to nude mice at a dose of 25 mg/kg; assay type: ADME, organism-based; design: dose 25 mg/kg, route oral; conditions: mouse, in vivo, po; method in brief: as §1

Row | AUC | Structure (SMILES)
4 | 45000 ng·h/mL | NC(=O)C(=O)N1CCC(CC(=O)N2CCC([C@H]3c4ncc(Br)cc4CCc4cc(Cl)cc(Br)c43)CC2)CC1
5 | 70100 ng·h/mL | O=C(CC1CCN(C(=O)c2ccc[n+]([O-])c2)CC1)N1CCC([C@H]2c3ncc(Br)cc3CCc3cc(Cl)cc(Br)c32)CC1

Row | Structure (SMILES) | AUC
6 | NC(=O)N1CCC(CC(=O)N2CCC([C@H]3c4ncc(Br)cc4CCc4cc(Cl)cc(Br)c43)CC2)CC1 [LONAFARNIB] | 24100 ng·h/mL

system: not listed separately; assay: Percent bioavailability was administered by using 0.4% Methyl cellulose (MC) as vehicle to nude mice at a dose of 25 mg/kg (micronized sample); assay type: ADME, organism-based; conditions: mouse, in vivo, read-out: Bioavailabiility
Method in brief: (§2)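 A micronized sample was given orally at 25 mpk to nude mice in 0.4% aqueous methyl cellulose. Serum was collected over 24 h, with separate animals for each time point.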

Row | bioavailability | Structure (SMILES)
7 | 9.28% | O=C(CC1CCN(C(=O)c2ccc[n+]([O-])c2)CC1)N1CCC([C@H]2c3ncc(Br)cc3CCc3cc(Cl)cc(Br)c32)CC1

molecular target: T1, Protein farnesyltransferase (Homo sapiens, UniProt P49354+P49356); assay: Inhibitory activity against Hras Farnesyltransferase (FPT).; assay type: protein-complex assay; conditions: not given

Row | IC50 | Structure (SMILES)
8 | 0.0027 µM | NC(=O)C(=O)N1CCC(CC(=O)N2CCC([C@H]3c4ncc(Br)cc4CCc4cc(Cl)cc(Br)c43)CC2)CC1

system: not listed separately; assay: Maximum concentration (Cmax) using 20%aqueous hydroxypropyl-beta-cyclodextrin (HPbetaCD) as vehicle. compound was administered orally to nude mice at a dose of 25 mg/kg; assay type: ADME, organism-based; design: dose 25 mg/kg, route oral; conditions: mouse, in vivo, po; method in brief: as §1

Row | Cmax | Structure (SMILES)
9 | 7.1 µM | NC(=O)C(=O)N1CCC(CC(=O)N2CCC([C@H]3c4ncc(Br)cc4CCc4cc(Cl)cc(Br)c43)CC2)CC1
10 | 16.2 µM | O=C(CC1CCN(C(=O)c2ccc[n+]([O-])c2)CC1)N1CCC([C@H]2c3ncc(Br)cc3CCc3cc(Cl)cc(Br)c32)CC1

Row | Structure (SMILES) | Cmax
11 | NC(=O)N1CCC(CC(=O)N2CCC([C@H]3c4ncc(Br)cc4CCc4cc(Cl)cc(Br)c43)CC2)CC1 [LONAFARNIB] | 8.84 µM

molecular target: T1, Protein farnesyltransferase; assay: Effect on Ras processing in Cos-1 monkey kidney cells expressing either H-Ras-Val 12-CVLS or H-Ras-Val12.; assay type: functional, cell-based, Cercopithecidae; conditions: not given
Method in brief: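 Ras processing was tested in Cos-1 monkey kidney cells transiently expressing H-Ras-Val12-CVLS or H-Ras-Val12. IC50 values are single-point determinations.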

Row | IC50 | Structure (SMILES)
12 | < 0.01 µM | NC(=O)C(=O)N1CCC(CC(=O)N2CCC([C@H]3c4ncc(Br)cc4CCc4cc(Cl)cc(Br)c43)CC2)CC1
13 | 0.007 µM | O=C(CC1CCN(C(=O)c2ccc[n+]([O-])c2)CC1)N1CCC([C@H]2c3ncc(Br)cc3CCc3cc(Cl)cc(Br)c32)CC1

system: not listed separately; assay: Maximum concentration (Cmax) using 0.4% Methyl cellulose (MC) as vehicle. compound was administered intravenously to nude mice at a dose of 25 mg/kg; assay type: ADME, organism-based; design: dose 25 mg/kg, route intravenous; conditions: mouse, in vivo, iv; method in brief: as §1

Row | Cmax | Structure (SMILES)
14 | 52.3 µM | O=C(CC1CCN(C(=O)c2ccc[n+]([O-])c2)CC1)N1CCC([C@H]2c3ncc(Br)cc3CCc3cc(Cl)cc(Br)c32)CC1

system: not listed separately; assay: Area under curve was determined using 0.4% Methyl cellulose (MC) as vehicle. Compound was administered orally to nude mice at a dose of 25 mg/kg (micronized sample); assay type: ADME, organism-based; design: dose 25 mg/kg, route oral; conditions: mouse, in vivo, po; method in brief: as §2

Row | AUC | Structure (SMILES)
15 | 5750 ng·h/mL | O=C(CC1CCN(C(=O)c2ccc[n+]([O-])c2)CC1)N1CCC([C@H]2c3ncc(Br)cc3CCc3cc(Cl)cc(Br)c32)CC1

system: not listed separately; assay: Half life was administered by using 20%aqueous hydroxypropyl-beta-cyclodextrin (HPbetaCD) as vehicle to nude mice at a dose of 25mpk,; assay type: ADME, organism-based; conditions: mouse, in vivo, 25 mg/kg

Row | half-life | Structure (SMILES)
16 | 1.1 h | NC(=O)C(=O)N1CCC(CC(=O)N2CCC([C@H]3c4ncc(Br)cc4CCc4cc(Cl)cc(Br)c43)CC2)CC1
17 | 1.42 h | O=C(CC1CCN(C(=O)c2ccc[n+]([O-])c2)CC1)N1CCC([C@H]2c3ncc(Br)cc3CCc3cc(Cl)cc(Br)c32)CC1

Row | Structure (SMILES) | half-life
18 | NC(=O)N1CCC(CC(=O)N2CCC([C@H]3c4ncc(Br)cc4CCc4cc(Cl)cc(Br)c43)CC2)CC1 [LONAFARNIB] | 1.4 h

system: not listed separately; assay: Area under curve was determined using 0.4% Methyl cellulose (MC) as vehicle. Compound was administered orally to nude mice at a dose of 25 mg/kg; assay type: ADME, organism-based; design: dose 25 mg/kg, route oral; conditions: mouse, in vivo, po; method in brief: as §1

Row | Structure (SMILES) | AUC
19 | NC(=O)N1CCC(CC(=O)N2CCC([C@H]3c4ncc(Br)cc4CCc4cc(Cl)cc(Br)c43)CC2)CC1 [LONAFARNIB] | 41400 ng·h/mL
20 | O=C(CC1CCN(C(=O)c2ccc[n+]([O-])c2)CC1)N1CCC([C@H]2c3ncc(Br)cc3CCc3cc(Cl)cc(Br)c32)CC1 | 3600 ng·h/mL

molecular target: T1, Protein farnesyltransferase; assay: Inhibition of Hras Farnesyl protein transferase (FPT); assay type: protein-complex assay; conditions: not given

Row | IC50 | Structure (SMILES)
21 | 0.0021 µM | O=C(CC1CCN(C(=O)c2ccc[n+]([O-])c2)CC1)N1CCC([C@H]2c3ncc(Br)cc3CCc3cc(Cl)cc(Br)c32)CC1

system: not listed separately; assay: Maximum concentration (Cmax) using 0.4% Methyl cellulose (MC) as vehicle. compound was administered orally to nude mice at a dose of 25 mg/kg; assay type: ADME, organism-based; design: dose 25 mg/kg, route oral; conditions: mouse, in vivo, po; method in brief: as §1

Row | Structure (SMILES) | Cmax
22 | NC(=O)N1CCC(CC(=O)N2CCC([C@H]3c4ncc(Br)cc4CCc4cc(Cl)cc(Br)c43)CC2)CC1 [LONAFARNIB] | 16.6 µM
23 | O=C(CC1CCN(C(=O)c2ccc[n+]([O-])c2)CC1)N1CCC([C@H]2c3ncc(Br)cc3CCc3cc(Cl)cc(Br)c32)CC1 | 0.75 µM

system: NIH-3T3 (Mus musculus); assay: inhibition of tumor colony formation in soft agar; conditions: not given

Row | Structure (SMILES) | IC50
24 | NC(=O)C(=O)N1CCC(CC(=O)N2CCC([C@H]3c4ncc(Br)cc4CCc4cc(Cl)cc(Br)c43)CC2)CC1 | 0.085 µM
25 | NC(=O)N1CCC(CC(=O)N2CCC([C@H]3c4ncc(Br)cc4CCc4cc(Cl)cc(Br)c43)CC2)CC1 [LONAFARNIB] | 0.075 µM

system: not listed separately; assay: Bioavailability in mouse (nude) using 20% aqueous hydroxypropyl-beta-cyclodextrin (HPbetaCD) as vehicle 25 mg/kg; assay type: ADME, organism-based; conditions: in vivo

Row | F | Structure (SMILES)
26 | 166% | NC(=O)C(=O)N1CCC(CC(=O)N2CCC([C@H]3c4ncc(Br)cc4CCc4cc(Cl)cc(Br)c43)CC2)CC1

same assay, conditions: nude, in vivo

Row | Structure (SMILES) | bioavailability
27 | NC(=O)N1CCC(CC(=O)N2CCC([C@H]3c4ncc(Br)cc4CCc4cc(Cl)cc(Br)c43)CC2)CC1 [LONAFARNIB] | 75.8%
28 | O=C(CC1CCN(C(=O)c2ccc[n+]([O-])c2)CC1)N1CCC([C@H]2c3ncc(Br)cc3CCc3cc(Cl)cc(Br)c32)CC1 | 113%

system: not listed separately; assay: Bioavailability in mouse (nude) (dose 0.4% Methylcellulose (MC) as vehicle 25 mg/kg); assay type: ADME, organism-based; conditions: in vivo

Row | bioavailability | Structure (SMILES)
29 | 5.81% | O=C(CC1CCN(C(=O)c2ccc[n+]([O-])c2)CC1)N1CCC([C@H]2c3ncc(Br)cc3CCc3cc(Cl)cc(Br)c32)CC1

system: not listed separately; assay: Maximum concentration (Cmax) using 20%aqueous hydroxypropyl-beta-cyclodextrin (HPbetaCD) as vehicle. compound was administered intravenously to nude mice at a dose of 25 mg/kg; assay type: ADME, organism-based; design: dose 25 mg/kg, route intravenous; conditions: mouse, in vivo, iv; method in brief: as §1

Row | Cmax | Structure (SMILES)
30 | 26.2 µM | NC(=O)C(=O)N1CCC(CC(=O)N2CCC([C@H]3c4ncc(Br)cc4CCc4cc(Cl)cc(Br)c43)CC2)CC1
31 | 52.3 µM | O=C(CC1CCN(C(=O)c2ccc[n+]([O-])c2)CC1)N1CCC([C@H]2c3ncc(Br)cc3CCc3cc(Cl)cc(Br)c32)CC1

Row | Structure (SMILES) | Cmax
32 | NC(=O)N1CCC(CC(=O)N2CCC([C@H]3c4ncc(Br)cc4CCc4cc(Cl)cc(Br)c43)CC2)CC1 [LONAFARNIB] | 20 µM

system: NIH-3T3 (Mus musculus); assay: Inhibition of tumor colony formation in soft agar; conditions: not given

Row | Structure (SMILES) | IC50
33 | O=C(CC1CCN(C(=O)c2ccc[n+]([O-])c2)CC1)N1CCC([C@H]2c3ncc(Br)cc3CCc3cc(Cl)cc(Br)c32)CC1 | 0.165 µM

system: not listed separately; assay: Area under curve was determined using 0.4% Methyl cellulose (MC) as vehicle. Compound was administered intravenously to nude mice at a dose of 25 mg/kg; assay type: ADME, organism-based; design: dose 25 mg/kg, route intravenous; conditions: mouse, in vivo, iv; method in brief: as §1

Row | AUC | Structure (SMILES)
34 | 62000 ng·h/mL | O=C(CC1CCN(C(=O)c2ccc[n+]([O-])c2)CC1)N1CCC([C@H]2c3ncc(Br)cc3CCc3cc(Cl)cc(Br)c32)CC1

system: not listed separately; assay: Maximum concentration (Cmax) using 0.4% Methyl cellulose (MC) as vehicle. compound was administered orally to nude mice at a dose of 25 mg/kg (micronized sample); assay type: ADME, organism-based; design: dose 25 mg/kg, route oral; conditions: mouse, in vivo, po; method in brief: as §2

Row | Cmax | Structure (SMILES)
35 | 2.27 µM | O=C(CC1CCN(C(=O)c2ccc[n+]([O-])c2)CC1)N1CCC([C@H]2c3ncc(Br)cc3CCc3cc(Cl)cc(Br)c32)CC1
